Data on 18 compounds can be found in ChEMBL document CHEMBL4130550, “Antiproliferative Dimeric Aporphinoid Alkaloids from the Roots of Thalictrum cultratum” (J Nat Prod, 2017).

Broadly, the IC50 is the concentration that inhibits the measured activity by half. Low readings indicate higher potency, high ones lower potency.

The test system of assay [1] is HL-60. Description: Antiproliferative activity against human HL60 cells after 72 hrs by tryphan blue staining based hematocytometric method. It is filed as functional, cell-based. The following applies: HL-60, 72 h. The essentials:
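HL-60 (ATCC) in RPMI-1640 with 10% heat-inactivated FBS, 1 mM glutamine and penicillin/streptomycin, 37 °C, 5% CO2. Cells at 4.5 × 10^4 cells/mL are exposed to a concentration gradient (DMSO stock diluted in absolute EtOH) for 72 h. Trypan blue is added and total cells are counted on a hematocytometer. IC50 is the mean of three parallel experiments. Negative reference is 0.1% DMSO.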

Assay [2] has as its system PC-3. Description: Antiproliferative activity against human PC3 cells by MTT assay. It is filed as functional, cell-based. The essentials:
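PC-3 (ATCC) in supplemented RPMI-1640 with 10% FBS at 37 °C, 5% CO2. Log-phase cells get graded concentrations in triplicate. MTT (5 mg/mL solution) is added for a further 4 h, then dissolved in DMSO and read at 490 nm. IC50 is from the average of three parallel experiments. Negative reference is 0.1% DMSO.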
(In general: Formazan colour is commonly taken as a measure of viable cells.)

Assay [3] concerns PC-3. Nature of the assay: Potency index, ratio of camptothecin IC50 to compound IC50 for human PC3 cells. It is filed as functional.
For assay [4], the system named is HL-60. Nature of the assay: Potency index, ratio of 5-fluorouracil IC50 to compound IC50 for human HL60 cells. It is filed as functional.
Assay [5] deals with PC-3. Description: Potency index, ratio of 5-fluorouracil IC50 to compound IC50 for human PC3 cells. It is filed as functional.

With `COc1cc2c(c(Oc3ccc(C[C@H]4c5cc(OC)c(OC)c(OC)c5CC[N@@+]4(C)[O-])cc3)c1OC)C[C@H]1c3c(c(OC)c(OC)c(OC)c3-2)CCN1C`, the IC50 in the assay with HL-60 [1] came to 5050 nM; in the assay on PC-3 [2], 13.4 µM.

For `COc1cc2c(c(Oc3ccc(C[C@H]4c5cc(OC)c(OC)c(OC)c5CC[N@+]4(C)[O-])cc3)c1OC)C[C@H]1c3c(c(OC)c(OC)c(OC)c3-2)CCN1C`, the IC50 was determined as 4210 nM in the assay with HL-60 [1] and 8.35 µM in the assay on PC-3 [2].

With `COc1cc2c(c(O)c1OC)CCN(C)[C@H]2Cc1ccc(Oc2c3c(cc(OC)c2OC)-c2c(OC)c(OC)cc4c2[C@H](C3)N(C)CC4)cc1`, the figures for the IC50 in the assay on HL-60 [1] and in the assay with PC-3 [2] were 2100 nM and 5.85 µM, respectively.

Take `COc1cc2c(cc1OC)[C@H](Cc1ccc(Oc3c(OC)c(OC)cc4c3cc3c5c(cc(OC)c(OC)c54)CCN3C)cc1)N(C)CC2`: the IC50 in the assay on HL-60 [1] is 4090 nM; in the assay with PC-3 [2] it was 7.86 µM.

In the case of `COc1cc2c(c(O)c1OC)CC[N@@+](C)([O-])[C@H]2Cc1ccc(Oc2c3c(cc(OC)c2OC)-c2c(OC)c(OC)c(OC)c4c2[C@H](C3)N(C)CC4)cc1`, the IC50 with HL-60 [1] worked out at 4570 nM; with PC-3 [2], 18.7 µM.

Consider `COc1cc2c(c(Oc3ccc(C[C@H]4c5cc(OC)c(OC)c(OC)c5CCN4C)cc3)c1OC)C[C@H]1c3c(c(OC)c(OC)c(OC)c3-2)CCN1C`, for which the IC50 with HL-60 [1] was determined as 1160 nM; in the assay on PC-3 [2], 6.05 µM.

`COc1cc2c(c(O)c1OC)CC[N@+](C)([O-])[C@H]2Cc1ccc(Oc2c3c(cc(OC)c2OC)-c2c(OC)c(OC)c(OC)c4c2[C@H](C3)N(C)CC4)cc1`: the IC50 with HL-60 [1] was 2860 nM; with PC-3 [2] it was 12.7 µM.

Regarding `COc1cc2c(cc1OC)[C@H](Cc1ccc(Oc3c4c(cc(OC)c3OC)-c3c(OC)c(OC)cc5c3[C@H](C4)N(C)CC5)cc1)N(C)CC2`, the IC50 in the assay with HL-60 [1] worked out at 1440 nM; in the assay on PC-3 [2] it was 2.72 µM.

As to `O=c1[nH]cc(F)c(=O)[nH]1` [FLUOROURACIL], the IC50 in the assay on PC-3 [2] was 22 µM.

On to `COc1cc2c(cc1OC)-c1cc3c(Oc4cc5c(cc4OC)-c4c(OC)c(OC)c(OC)c6c4[C@H](C5)N(C)CC6)c(OC)c(OC)cc3c(=O)n1CC2`, for which the values for the IC50 in the assay on HL-60 [1] and in the assay with PC-3 [2] were 10300 nM and 3.72 µM, respectively.

As for `COc1cc2c(c(OC)c1OC)CCN(C)[C@H]2Cc1ccc(Oc2c(OC)c(OC)cc3c2cc2c4c(c(OC)c(OC)c(OC)c43)CCN2C)cc1`, the figures for the IC50 with HL-60 [1] and in the assay with PC-3 [2] were 2120 nM and 6.01 µM, respectively.

Consider `COc1cc2c(cc1OC)[C@H](Cc1ccc(Oc3c4c(cc(OC)c3OC)-c3c(OC)c(OC)c(OC)c5c3[C@H](C4)N(C)CC5)cc1)N(C)CC2` [THALIFABERINE], for which the IC50 worked out at 1580 nM in the assay with HL-60 [1] and 7.27 µM with PC-3 [2].

In the case of `COc1cc2c(c3c1OCO3)CCN(C)[C@H]2Cc1ccc(Oc2c(OC)c(OC)cc3c2cc2c4c(c(OC)c(OC)c(OC)c43)CCN2C)cc1`, the IC50 came to 1770 nM in the assay on HL-60 [1] and 3.29 µM with PC-3 [2].

Turning to `COc1cc2c(cc1OC)C1=Cc3c(cc(OC)c(OC)c3Oc3cc4c(cc3OC)-c3c(OC)c(OC)c(OC)c5c3[C@H](C4)N(C)CC5)CN1CC2`, the values for the IC50 with HL-60 [1] and in the assay on PC-3 [2] were 1770 nM and 11.6 µM, respectively.

As for `COc1cc2c(cc1OC)[C@H](Cc1ccc(Oc3c(OC)c(OC)cc4c3cc3c5c(c(OC)c(OC)c(OC)c54)CCN3C)cc1)N(C)CC2`, the IC50 is 2410 nM in the assay with HL-60 [1] and 2.56 µM with PC-3 [2].

In the case of `COc1cc2c(c(O)c1OC)CCN(C)[C@H]2Cc1ccc(Oc2c3c(cc(OC)c2OC)-c2c(OC)c(OC)c(OC)c4c2[C@H](C3)N(C)CC4)cc1`, the “Ratio IC50” value in the assay on PC-3 [3] is on record as 3; with HL-60 [4], 2; with PC-3 [5], 9. The IC50 with HL-60 [1] came to 1010 nM; in the assay on PC-3 [2], 2.47 µM.

`COc1cc2c(c(O)c1OC)CCN(C)[C@H]2Cc1ccc(Oc2c(OC)c(OC)cc3c2cc2c4c(c(OC)c(OC)c(OC)c43)CCN2C)cc1`: the IC50 with HL-60 [1] was found to be 4280 nM; in the assay on PC-3 [2], 7.1 µM.

With `CC[C@@]1(O)C(=O)OCc2c1cc1n(c2=O)Cc2cc3ccccc3nc2-1` [CAMPTOTHECIN], the figures for the IC50 in the assay on HL-60 [1] and in the assay on PC-3 [2] were 920 nM and 6.96 µM, respectively.
